The values that follow come from ChEMBL document CHEMBL1156929, “Synthesis, biological evaluation, and molecular modeling of 1-benzyl-1H-imidazoles as selective inhibitors of aldosterone synthase (CYP11B2)” (J Med Chem, 2010).

Test [1] deals with T1, Cytochrome P450 11B2, mitochondrial (Homo sapiens, UniProt P19099).
T1 sequence (P19099 whole entry): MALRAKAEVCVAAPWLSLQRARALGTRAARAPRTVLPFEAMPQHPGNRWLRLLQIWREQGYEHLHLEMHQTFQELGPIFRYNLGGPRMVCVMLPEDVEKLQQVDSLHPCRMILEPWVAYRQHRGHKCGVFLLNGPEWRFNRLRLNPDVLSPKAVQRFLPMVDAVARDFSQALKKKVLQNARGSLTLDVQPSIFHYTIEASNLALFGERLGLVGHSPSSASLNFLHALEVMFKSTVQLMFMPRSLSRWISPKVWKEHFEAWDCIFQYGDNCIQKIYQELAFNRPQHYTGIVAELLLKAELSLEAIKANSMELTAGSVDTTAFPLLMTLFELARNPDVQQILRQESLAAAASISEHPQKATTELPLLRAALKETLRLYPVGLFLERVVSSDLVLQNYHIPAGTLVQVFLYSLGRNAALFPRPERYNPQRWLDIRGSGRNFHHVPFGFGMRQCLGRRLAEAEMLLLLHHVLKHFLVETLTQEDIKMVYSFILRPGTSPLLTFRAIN
The experiment in a line: Inhibition of human CYP11B2 expressed in chinese hamster V79 cells. In kind it is cell-based. The procedure, abridged:
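Confluent V79 cells stably overexpressing human CYP11B2, 37 °C, 5% CO2. […] Steroids were extracted from medium with diethylether at pH 10.5 and quantified by HPLC (UV 243 nm) using peak-area ratios to methylprednisolone internal standard. IC50 from at least five concentrations, fitted to vi = v0/(1+I/IC50).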

Test [2] deals with T2, Cytochrome P450 11B1, mitochondrial (Homo sapiens, UniProt P15538).
T2 sequence (P15538 whole entry): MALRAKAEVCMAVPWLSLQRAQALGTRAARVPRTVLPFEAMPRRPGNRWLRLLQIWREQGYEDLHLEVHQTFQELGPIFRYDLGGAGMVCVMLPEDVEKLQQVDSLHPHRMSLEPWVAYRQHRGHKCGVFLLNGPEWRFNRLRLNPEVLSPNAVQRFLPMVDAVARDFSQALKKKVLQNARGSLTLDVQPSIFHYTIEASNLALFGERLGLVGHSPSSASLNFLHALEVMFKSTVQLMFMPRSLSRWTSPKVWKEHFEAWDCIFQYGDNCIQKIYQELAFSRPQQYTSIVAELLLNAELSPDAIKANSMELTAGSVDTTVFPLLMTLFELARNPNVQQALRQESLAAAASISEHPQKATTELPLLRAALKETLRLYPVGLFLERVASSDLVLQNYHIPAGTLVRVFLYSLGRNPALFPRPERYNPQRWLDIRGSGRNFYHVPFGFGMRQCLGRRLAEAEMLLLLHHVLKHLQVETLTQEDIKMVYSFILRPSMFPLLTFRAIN
Description: Inhibition of human CYP11B1 expressed in chinese hamster V79 cells. In kind it is cell-based.

In the case of `COc1ccc(Cn2cncc2CCCO)cc1`, in test [1] (read-out: IC50), the IC50 amounted to 59 nM.
With `Nc1cccc(Cn2ccnc2)c1`, the IC50 in test [1] (read-out: IC50) is 600 nM; in test [2] (read-out: IC50), 390 nM.
The corresponding values for `COC(=O)CCc1cncn1Cc1ccc(Cl)cc1` are 177 nM and 123 nM.
On the same counts, the results for `N#Cc1ccc(Cn2cncc2CCCO)cc1` are 13 nM and 48 nM.
Regarding `N#Cc1cccc(Cn2ccnc2)c1`, the IC50 in test [1], in test [1] (read-out: IC50) and in test [2] (read-out: IC50) was > 1000 nM in each case.
Take `Clc1cccc(Cn2ccnc2)c1`: the IC50 is 457 nM in test [1] (read-out: IC50) and 151 nM in test [2] (read-out: IC50).
Take `COC(=O)CCc1cncn1Cc1ccccc1`: the IC50 was determined as 193 nM in test [1] (read-out: IC50) and 326 nM in test [2] (read-out: IC50).
Regarding `N#Cc1ccc(Cn2cncc2-c2ccccc2)cc1`, the IC50 in test [2] (read-out: IC50) was determined as 28 nM.
Take `N#Cc1ccc(Cn2cncc2-c2cccc(F)c2)cc1`: the IC50 in test [2] (read-out: pIC50 (converted)) was 32.4 nM.
With `OCCCc1cncn1Cc1ccc(Br)cc1`, the IC50 in test [1] (read-out: IC50) was 6.2 nM; in test [2] (read-out: IC50), 18 nM.
The corresponding values for `c1ccc(Cn2cncc2-c2ccccc2)cc1` are 11 nM and 4.8 nM.
On the same counts, the results for `Cc1ccccc1-c1cncn1Cc1ccc(C#N)cc1` are 3.7 nM and 5.7 nM.
As for `N#Cc1ccc(Cn2cncc2CO)cc1`, the IC50 is 29 nM in test [1] (read-out: IC50) and 282 nM in test [2] (read-out: pIC50 (converted)).
For the compound `Brc1ccc(Cn2cncc2-c2ccccc2)cc1`, the values for the IC50 in test [1] (read-out: IC50) and in test [2] (read-out: IC50) were 5.1 nM and 7 nM, respectively.
The corresponding values for `Fc1ccc(Cn2ccnc2)cc1` are 330 nM and 494 nM.
Regarding `OCCCc1cncn1Cc1ccc(F)cc1`, the IC50 in test [1] (read-out: IC50) came out at 16 nM.
With `Fc1ccc(Cn2cncc2-c2ccccc2)cc1`, the IC50 in test [1] (read-out: IC50) is 11 nM; in test [2] (read-out: IC50), 16 nM.
On the same counts, the results for `OCc1cccc(Cn2ccnc2)c1` are 1170 nM and 206 nM.
The corresponding values for `c1ccc(Cn2ccnc2)cc1` [BENZYLIMIDAZOLE] are 1800 nM and 709 nM.
The corresponding values for `OCCCc1cncn1Cc1ccc(Cl)cc1` are 55 nM and 44 nM.
In the case of `N#Cc1ccc(Cn2cncc2-c2ccncc2)cc1`, the IC50 amounted to 407 nM in test [1] (read-out: IC50) and 307 nM in test [2] (read-out: IC50).
On the same counts, the results for `N#Cc1ccc(Cn2cncc2-c2ccccc2F)cc1` are 2.3 nM and 20 nM.
For `CCOC(=O)c1cncn1[C@H](C)c1ccccc1` [ETOMIDATE], the IC50 in test [1] (read-out: IC50) worked out at 1.7 nM.
Consider `Clc1ccc(Cn2cncc2-c2ccccc2)cc1`, for which the values for the IC50 in test [1] (read-out: IC50) and in test [2] (read-out: IC50) were 5.8 nM and 25 nM, respectively.
In the case of `COC(=O)c1cncn1Cc1ccc(C#N)cc1`, the IC50 in test [1] (read-out: IC50) came to 7 nM.
For `COC(=O)CCc1cncn1Cc1ccc(OC)cc1`, the results for the IC50 in test [1] (read-out: IC50) and in test [2] (read-out: IC50) were 121 nM and 111 nM, respectively.
The corresponding values for `Brc1cccc(Cn2ccnc2)c1` are 365 nM and 143 nM.
The corresponding values for `Cc1cccc(-c2cncn2Cc2ccc(C#N)cc2)c1` are 5.2 nM and 6.2 nM.
In the case of `Cc1cncn1Cc1ccc(C#N)cc1`, the IC50 in test [1] (read-out: IC50) was 12 nM.
As to `OCCCc1cncn1Cc1ccccc1`, the values for the IC50 in test [1] (read-out: IC50) and in test [2] (read-out: IC50) were 286 nM and 181 nM, respectively.
Consider `Clc1ccc(Cn2ccnc2)cc1`, for which the IC50 in test [1], in test [1] (read-out: IC50) and in test [2] (read-out: IC50) was > 1000 nM throughout.
As for `N#Cc1ccc(Cn2cncc2-c2ccc(F)cc2)cc1`, the IC50 in test [1] (read-out: IC50) was 25 nM; in test [2] (read-out: IC50) it was 27 nM.
In the case of `COc1ccc(Cn2cncc2-c2ccccc2)cc1`, the IC50 in test [1] (read-out: IC50) worked out at 14 nM; in test [2] (read-out: IC50) it was 11 nM.
On the same counts, the results for `Cc1ccc(-c2cncn2Cc2ccc(C#N)cc2)cc1` are 117 nM and 130 nM.
On the same counts, the results for `Brc1ccc(Cn2ccnc2)cc1` are 479 nM and 211 nM.
The corresponding values for `N#Cc1ccc(Cn2cncc2Br)cc1` are 23 nM and 73 nM.
For `N#Cc1ccc(Cn2ccnc2)cc1`, the figures for the IC50 in test [1] (read-out: IC50) and in test [2] (read-out: IC50) were 372 nM and 368 nM, respectively.
On to `COC(=O)CCc1cncn1Cc1ccc(F)cc1`, for which the IC50 in test [1] (read-out: IC50) worked out at 50 nM; in test [2] (read-out: IC50) it was 104 nM.
On to `Nc1ccc(Cn2ccnc2)cc1`, for which the IC50 in test [1] was > 1000 nM; in test [1] (read-out: IC50), > 1000 nM; in test [2] (read-out: IC50) it was 236 nM.
In the case of `Fc1cccc(Cn2ccnc2)c1`, the IC50 in test [1] (read-out: IC50) was 815 nM; in test [2] (read-out: IC50), 206 nM.
As to `OCc1ccc(Cn2ccnc2)cc1`, the IC50 was > 1000 nM in test [1], > 1000 nM in test [1] (read-out: IC50) and 695 nM in test [2] (read-out: IC50).
